Experimental data taken from ChEMBL document CHEMBL1144541, “Antinociceptive and antiinflammatory activities and QSAR studies on 2-substituted-4,5-diphenyl-1H-imidazoles” (2007).

Legend:
Format in all cases: functional
Mus musculus [1] = assay: Antinociceptive activity in ip dosed Swiss albino mouse assessed as latency time by hot plate method
Method in brief: (§1)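 Swiss albino mice (20–25 g) were housed 7 days at 30 ± 1 °C before testing, in groups of six. Compounds were given ip at 9.5–12.58 mg/kg as a 0.2% Tween suspension. Mice were placed on a 55 ± 0.5 °C hot plate before dosing and at 15, 30, 60 and 120 min after dosing, with a 15 s cut-off. Significance was assessed by Student's t test.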

Mus musculus [2] = assay: Antinociceptive activity in ip dosed Swiss albino mouse assessed as latency time after 15 mins by hot plate method; method in brief: as §1
Mus musculus [3] = assay: Antinociceptive activity in ip dosed Swiss albino mouse assessed as latency time after 30 mins by hot plate method; method in brief: as §1
Mus musculus [4] = assay: Antinociceptive activity in ip dosed Swiss albino mouse assessed as latency time after 60 mins by hot plate method; method in brief: as §1
Mus musculus [5] = assay: Antinociceptive activity in ip dosed Swiss albino mouse assessed as latency time after 120 mins by hot plate method; method in brief: as §1
Mus musculus [6] = assay: Antinociceptive activity in ip dosed Swiss albino mouse assessed as latency time by tail flick method
Method in brief: (§2)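 Swiss albino mice (20–25 g) received compounds ip at 9.5–12.58 mg/kg in 0.2% Tween suspension. Tail-flick latency to radiant heat was measured, with stimulus intensity set to give a 3–4 s baseline. Readings were taken just before injection and at 15, 30, 60 and 120 min after. Significance was assessed by Student's t test.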

Mus musculus [7] = assay: Antinociceptive activity in ip dosed Swiss albino mouse assessed as latency time after 15 mins by tail flick method; method in brief: as §2
Mus musculus [8] = assay: Antinociceptive activity in ip dosed Swiss albino mouse assessed as latency time after 30 mins by tail flick method; method in brief: as §2
Mus musculus [9] = assay: Antinociceptive activity in ip dosed Swiss albino mouse assessed as latency time after 60 mins by tail flick method; method in brief: as §2
Mus musculus [10] = assay: Antinociceptive activity in ip dosed Swiss albino mouse assessed as latency time after 120 mins by tail flick method; method in brief: as §2
Rattus norvegicus = assay: Antiinflammatory activity assessed as reduction of carrageenan-induced paw volume in intraperitoneally dosed Wistar rat after 3 hrs; parameters: scale not given: the % may be the effect or the level left
Method in brief: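 Wistar rats of either sex (120–150 g) were dosed ip with compounds at 9.5–12.58 mg/kg in 0.2% Tween suspension. After 1 h, 0.05 ml of 1.0% w/v carrageenan in 0.9% NaCl was injected into the left hind paw. Paw volume was measured by mercury-displacement plethysmometry before injection and at 1, 2 and 3 h. Percent inhibition of the 3 h swelling was calculated.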

SMILES | Activity (Mus musculus [1]) | Activity (Mus musculus [2]) | Activity (Mus musculus [3]) | Activity (Mus musculus [4]) | Activity (Mus musculus [5]) | Activity (Mus musculus [6]) | Activity (Mus musculus [7]) | Activity (Mus musculus [8]) | Activity (Mus musculus [9]) | Activity (Mus musculus [10]) | Activity (Rattus norvegicus)
Cc1ccc(-c2nc(-c3ccccc3)c(-c3ccccc3)[nH]2)cc1 | 4.35 s | 4.5 s | 4.62 s | 4.83 s | 4.82 s | 4.14 s | 4.14 s | 4.82 s | 4.82 s | 4.89 s | 11.63%
COc1ccccc1-c1nc(-c2ccccc2)c(-c2ccccc2)[nH]1 | 4.9 s | 4.94 s | 6.89 s | 8.65 s | 9.25 s | 4.21 s | 4.21 s | 5.98 s | 7.64 s | 9.23 s | 65.12%
COc1cc(-c2nc(-c3ccccc3)c(-c3ccccc3)[nH]2)ccc1O | 4.68 s | 5.23 s | 6.2 s | 7.92 s | 8.99 s | 4.16 s | 4.12 s | 5.57 s | 7.18 s | 8.34 s | 58.14%
c1ccc(-c2nc[nH]c2-c2ccccc2)cc1 | 4.66 s | 4.83 s | 4.83 s | 5.05 s | 5.2 s | 3.9 s | 3.92 s | 4.01 s | 4.01 s | 4.02 s | 20.94%
Clc1cccc(-c2nc(-c3ccccc3)c(-c3ccccc3)[nH]2)c1 | 4.68 s | 5.14 s | 6.18 s | 7.78 s | 8.91 s | 4.12 s | 4.12 s | 4.98 s | 6.89 s | 8.18 s | 55.82%
Nc1ccc(-c2nc(-c3ccccc3)c(-c3ccccc3)[nH]2)cc1 | 4.48 s | 4.69 s | 7.01 s | 8.25 s | 10.08 s | 4.22 s | 4.27 s | 6.18 s | 7.77 s | 10.05 s | 81.4%
c1ccc(-c2nc(-c3ccccc3)c(-c3ccccc3)[nH]2)cc1 | 4.63 s | 4.58 s | 5.28 s | 6.07 s | 6.1 s | 4.13 s | 4.13 s | 4.67 s | 5.12 s | 5.78 s | 30.24%
COc1cccc(-c2nc(-c3ccccc3)c(-c3ccccc3)[nH]2)c1 | 4.67 s | 5.02 s | 6.15 s | 7.42 s | 8.79 s | 4.12 s | 4.12 s | 4.56 s | 6.75 s | 7.99 s | 37.21%
C=CCc1nc(-c2ccccc2)c(-c2ccccc2)[nH]1 | 4.66 s | 5.08 s | 5.12 s | 5.33 s | 5.47 s | 3.98 s | 4.02 s | 4.23 s | 4.27 s | 4.29 s | 32.56%
Brc1ccc(-c2nc(-c3ccccc3)c(-c3ccccc3)[nH]2)cc1 | 4.45 s | 4.65 s | 6.37 s | 6.38 s | 6.38 s | 4.2 s | 4.45 s | 5.33 s | 6.5 s | 6.83 s | 74.42%
O=[N+]([O-])c1ccc(-c2nc(-c3ccccc3)c(-c3ccccc3)[nH]2)cc1 | 4.37 s | 4.6 s | 4.66 s | 5.82 s | 5.83 s | 4.13 s | 4.14 s | 5.09 s | 5.12 s | 5.13 s | 25.59%
Cc1nc(-c2ccccc2)c(-c2ccccc2)[nH]1 | 4.65 s | 5.1 s | 5.33 s | 5.47 s | 5.52 s | 4.12 s | 4.17 s | 4.28 s | 4.35 s | 4.35 s | 25.59%
O=[N+]([O-])c1ccccc1-c1nc(-c2ccccc2)c(-c2ccccc2)[nH]1 | 4.5 s | 4.52 s | 4.62 s | 4.67 s | 4.71 s | 4.09 s | 4.1 s | 4.38 s | 4.38 s | 4.39 s | 30.24%
Oc1ccccc1-c1nc(-c2ccccc2)c(-c2ccccc2)[nH]1 | 4.89 s | 4.93 s | 6.32 s | 8.59 s | 9.16 s | 4.2 s | 4.18 s | 5.82 s | 7.53 s | 9.12 s | 60.47%
O=[N+]([O-])c1cccc(-c2nc(-c3ccccc3)c(-c3ccccc3)[nH]2)c1 | 4.55 s | 4.56 s | 4.6 s | 4.62 s | 5.62 s | 4.09 s | 4.09 s | 4.36 s | 5.74 s | 5.82 s | 4.66%
Ic1ccc(-c2nc(-c3ccccc3)c(-c3ccccc3)[nH]2)cc1 | 4.45 s | 4.64 s | 5.33 s | 6.18 s | 6.18 s | 4.16 s | 4.26 s | 5.21 s | 5.89 s | 6.5 s | 27.91%
Cc1ccccc1-c1nc(-c2ccccc2)c(-c2ccccc2)[nH]1 | 4.5 s | 4.55 s | 4.67 s | 4.79 s | 5.79 s | 4.11 s | 4.12 s | 4.52 s | 4.98 s | 5.52 s | 18.61%
Fc1ccc(-c2nc(-c3ccccc3)c(-c3ccccc3)[nH]2)cc1 | 4.78 s | 4.93 s | 7.5 s | 9.33 s | 10.83 s | 4.55 s | 4.87 s | 7.14 s | 8.92 s | 10.67 s | 79.07%
Oc1ccc(-c2nc(-c3ccccc3)c(-c3ccccc3)[nH]2)cc1 | 4.55 s | 4.81 s | 7.21 s | 8.63 s | 10.33 s | 4.4 s | 4.48 s | 6.79 s | 8.18 s | 10.33 s | 83.73%
CN(C)c1ccc(-c2nc(-c3ccccc3)c(-c3ccccc3)[nH]2)cc1 | 4.5 s | 4.76 s | 7.16 s | 8.33 s | 10.3 s | 4.26 s | 4.45 s | 6.32 s | 7.93 s | 10.18 s | 69.77%
Cc1cccc(-c2nc(-c3ccccc3)c(-c3ccccc3)[nH]2)c1 | 4.56 s | 4.6 s | 4.63 s | 4.67 s | 5.72 s | 4.1 s | 4.1 s | 4.48 s | 5.89 s | 5.93 s | 9.31%
